From ChEMBL document CHEMBL3091319, “Chemical synthesis and biological validation of immobilized protein kinase inhibitory Leucettines” (Eur J Med Chem, 2013)
Activity calls are given as the source filed them. No cut-off for these calls is given here.

What was measured:
[1] = target: Glycogen synthase kinase-3 (Sus scrofa, UniProt B2LUN4+I6LNT8); test: Inhibition of porcine brain GSK-3alpha/beta using YRRAAVPPSPSLSRHSSPHQSpEDEEE as substrate
Method in brief: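 Reaction harvested onto P81 paper, washed in 1% phosphoric acid, and scintillation-counted. Blanks subtracted; activity as % of the no-inhibitor activity, with DMSO controls. IC50 from dose-response curves.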

[2] = target: T1, Dual specificity tyrosine-phosphorylation-regulated kinase 3 (Homo sapiens, UniProt O43781); test: Inhibition of human recombinant DYRK3 expressed in Escherichia coli using GRSRSRSRSRSR as substrate
T1 sequence (O43781 whole entry): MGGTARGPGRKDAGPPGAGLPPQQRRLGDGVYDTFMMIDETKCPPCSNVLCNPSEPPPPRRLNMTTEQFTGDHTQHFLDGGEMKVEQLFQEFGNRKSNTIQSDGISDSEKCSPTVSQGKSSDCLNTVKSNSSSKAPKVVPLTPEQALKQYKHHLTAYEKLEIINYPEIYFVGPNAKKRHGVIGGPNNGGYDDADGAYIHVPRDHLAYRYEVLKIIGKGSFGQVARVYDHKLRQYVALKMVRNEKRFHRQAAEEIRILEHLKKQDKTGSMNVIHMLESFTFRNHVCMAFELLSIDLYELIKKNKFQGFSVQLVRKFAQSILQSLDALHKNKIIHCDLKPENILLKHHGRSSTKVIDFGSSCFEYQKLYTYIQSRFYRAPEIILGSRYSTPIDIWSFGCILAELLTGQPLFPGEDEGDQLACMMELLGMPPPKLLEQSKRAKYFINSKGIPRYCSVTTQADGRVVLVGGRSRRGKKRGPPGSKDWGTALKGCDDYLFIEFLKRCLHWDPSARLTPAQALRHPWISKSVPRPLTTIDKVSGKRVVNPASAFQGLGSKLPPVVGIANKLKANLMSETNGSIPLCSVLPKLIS

[3] = target: T2, Dual specificity tyrosine-phosphorylation-regulated kinase 2 (Homo sapiens, UniProt Q92630); test: Inhibition of human recombinant DYRK2 expressed in Escherichia coli using GRSRSRSRSRSR as substrate
T2 sequence (Q92630 whole entry): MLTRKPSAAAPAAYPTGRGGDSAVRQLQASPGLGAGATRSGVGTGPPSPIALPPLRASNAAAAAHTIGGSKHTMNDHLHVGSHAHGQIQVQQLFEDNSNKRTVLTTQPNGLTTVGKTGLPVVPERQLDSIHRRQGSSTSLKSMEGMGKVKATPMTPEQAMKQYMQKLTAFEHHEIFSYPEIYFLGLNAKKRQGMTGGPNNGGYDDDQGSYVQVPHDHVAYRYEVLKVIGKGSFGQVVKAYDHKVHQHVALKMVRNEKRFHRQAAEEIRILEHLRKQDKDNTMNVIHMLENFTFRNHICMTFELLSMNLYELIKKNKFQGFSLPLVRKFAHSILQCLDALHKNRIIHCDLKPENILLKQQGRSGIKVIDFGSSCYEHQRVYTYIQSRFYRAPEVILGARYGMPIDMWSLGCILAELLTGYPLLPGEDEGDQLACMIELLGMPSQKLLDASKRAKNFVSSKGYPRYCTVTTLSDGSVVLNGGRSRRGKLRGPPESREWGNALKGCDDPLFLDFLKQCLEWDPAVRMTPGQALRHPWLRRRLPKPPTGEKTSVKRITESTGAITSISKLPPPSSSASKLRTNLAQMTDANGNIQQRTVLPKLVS

[4] = target: Dual specificity tyrosine-phosphorylation-regulated kinase 1B (Homo sapiens, UniProt Q9Y463)
[5] = target: Dual specificity tyrosine-phosphorylation-regulated kinase 1A (Homo sapiens, UniProt Q13627); test: Inhibition of human recombinant DYRK1A expressed in Escherichia coli using GRSRSRSRSRSR as substrate
[6] = target: Dual specificity protein kinase CLK4 (Mus musculus, UniProt O35493); test: Inhibition of mouse recombinant CLK4 expressed in Escherichia coli using GRSRSRSRSRSR as substrate
[7] = target: Dual specificity protein kinase CLK3 (Mus musculus, UniProt O35492); test: Inhibition of mouse recombinant CLK3 expressed in Escherichia coli using GRSRSRSRSRSR as substrate
Method in brief: (§1)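 Human DYRKs and mouse CLKs were expressed in E. coli as GST fusions and purified on glutathione-agarose. Each was assayed with RS peptide substrate and [γ-33P]ATP in buffer D at 30 °C for 30 min. Phosphorylation was read on P81 filters by scintillation. Activity is given as % of maximal after blank subtraction, and IC50 was derived from dose-response curves.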

[8] = target: Dual specificity protein kinase CLK2 (Mus musculus, UniProt O35491); test: Inhibition of mouse recombinant CLK2 expressed in Escherichia coli using GRSRSRSRSRSR as substrate; method in brief: as §1
[9] = target: Dual specificity protein kinase CLK1 (Mus musculus, UniProt P22518); test: Inhibition of mouse recombinant CLK1 expressed in Escherichia coli using GRSRSRSRSRSR as substrate; method in brief: as §1
[10] = Inhibition of porcine brain CK1delta/epsilon using RRKHAAIGpSAYSITA as substrate; parameters: species or system Sus scrofa
Method in brief: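 Native porcine brain CK1δ/ε was assayed with the CKS phosphopeptide substrate, [γ-33P]ATP and buffer D for 30 min at 30 °C. Product was captured on P81 paper and counted by scintillation. IC50 was calculated from dose-response curves, with activity as % of the no-inhibitor control.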

CDK9/cyclin T1 = CDK9/cyclin T1 (Homo sapiens, UniProt P50750); test: Inhibition of human recombinant CDK9/cyclin T using YSPTSPSYSPTSPSYSPTSPSKKKK as substrate; assay type: protein-complex assay
Method in brief: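 CDK9/cyclin T was human recombinant, made in insect cells. It was run like the CDK1 radiometric assay: buffer D with [γ-33P]ATP, 30 min at 30 °C, CDK7/9 tide peptide substrate, P81 capture and scintillation counting. IC50 came from dose-response curves relative to a DMSO control.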

[11] = target: Cyclin-dependent kinase 5/CDK5 activator 1 (Homo sapiens, UniProt Q00535); test: Inhibition of human recombinant CDK5/p25 using [gamma-33P]-ATP after 30 mins by scintillation counting; assay type: protein-complex assay
CDK2/Cyclin A2 = CDK2/Cyclin A2 (Homo sapiens, UniProt P24941); test: Inhibition of human recombinant CDK2/cyclin A using [gamma-33P]-ATP after 30 mins by scintillation counting; assay type: protein-complex assay
Method in brief: (§2)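 Native starfish M-phase CDK1/cyclin B or human recombinant CDK2 or CDK5/p25 was incubated with histone H1 (1 mg/mL) and [γ-33P]ATP in buffer D (10 mM MgCl2, 1 mM EGTA, 1 mM DTT, 25 mM Tris/HCl, heparin) at 30 °C for 30 min. BSA was added except for CDK2. Reactions were spotted on P81 paper, washed in 1% phosphoric acid and counted by scintillation. Activity is expressed as % of the no-inhibitor control with blanks subtracted. IC50 was taken from dose-response curves.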

[12] = Inhibition of M phase starfish oocytes CDK1/cyclin B using [gamma-33P]-ATP after 30 mins by scintillation counting; parameters: species or system Asteroidea; method in brief: as §2
Mus musculus = species: Mus musculus; test: Binding affinity to GSK3 in mouse brain extracts by Western blot analysis; assay type: tissue-based
Method in brief: (§3)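 Mouse brains homogenized and sonicated in Mops pH 7.2 buffer with β-glycerophosphate, phosphatase and protease inhibitors, spun 15 min at 17,000×g at 4 °C. Extract (1 or 2 mg total protein) rotated 30 min at 4 °C with ligand-linker coupled via amine to CNBr-activated Sepharose. Beads washed 4×, boiled 3 min in LDS/DTT, then 10% Bis-Tris SDS-PAGE and immunoblot with specific antibodies and ECL.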

[13] = target: Dual specificity tyrosine-phosphorylation-regulated kinase 1A (Mus musculus) (UniProt Q61214); test: Binding affinity to DYRK1A in mouse brain extracts by Western blot analysis; assay type: tissue-based; method in brief: as §3

Chain of Dual specificity protein kinase CLK2 (O35491 whole entry): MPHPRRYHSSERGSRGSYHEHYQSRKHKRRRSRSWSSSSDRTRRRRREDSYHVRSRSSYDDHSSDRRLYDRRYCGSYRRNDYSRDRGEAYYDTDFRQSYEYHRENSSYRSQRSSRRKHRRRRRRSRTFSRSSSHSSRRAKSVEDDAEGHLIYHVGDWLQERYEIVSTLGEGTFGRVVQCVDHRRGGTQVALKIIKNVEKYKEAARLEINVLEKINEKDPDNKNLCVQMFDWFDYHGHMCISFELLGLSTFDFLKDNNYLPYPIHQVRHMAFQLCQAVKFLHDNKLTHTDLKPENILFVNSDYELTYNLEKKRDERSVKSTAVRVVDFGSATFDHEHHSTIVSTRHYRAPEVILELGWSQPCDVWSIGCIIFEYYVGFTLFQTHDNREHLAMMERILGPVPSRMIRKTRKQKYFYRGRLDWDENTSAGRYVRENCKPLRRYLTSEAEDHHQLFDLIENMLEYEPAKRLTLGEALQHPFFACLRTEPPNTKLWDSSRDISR
Chain of Dual specificity protein kinase CLK4 (O35493 whole entry): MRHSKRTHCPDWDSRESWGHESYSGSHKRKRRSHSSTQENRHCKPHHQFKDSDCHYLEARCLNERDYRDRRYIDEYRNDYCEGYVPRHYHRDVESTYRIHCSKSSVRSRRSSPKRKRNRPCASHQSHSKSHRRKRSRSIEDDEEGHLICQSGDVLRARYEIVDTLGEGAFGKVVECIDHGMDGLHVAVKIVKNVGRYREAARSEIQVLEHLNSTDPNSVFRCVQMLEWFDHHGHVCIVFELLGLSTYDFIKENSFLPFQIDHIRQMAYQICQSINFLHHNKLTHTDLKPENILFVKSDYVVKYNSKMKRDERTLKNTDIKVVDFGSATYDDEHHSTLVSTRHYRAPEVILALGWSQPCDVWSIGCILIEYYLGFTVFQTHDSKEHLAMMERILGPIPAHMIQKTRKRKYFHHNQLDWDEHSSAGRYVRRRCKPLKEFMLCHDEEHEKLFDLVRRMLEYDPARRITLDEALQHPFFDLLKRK
Chain of Dual specificity protein kinase CLK3 (O35492 whole entry, the tested form may be a part): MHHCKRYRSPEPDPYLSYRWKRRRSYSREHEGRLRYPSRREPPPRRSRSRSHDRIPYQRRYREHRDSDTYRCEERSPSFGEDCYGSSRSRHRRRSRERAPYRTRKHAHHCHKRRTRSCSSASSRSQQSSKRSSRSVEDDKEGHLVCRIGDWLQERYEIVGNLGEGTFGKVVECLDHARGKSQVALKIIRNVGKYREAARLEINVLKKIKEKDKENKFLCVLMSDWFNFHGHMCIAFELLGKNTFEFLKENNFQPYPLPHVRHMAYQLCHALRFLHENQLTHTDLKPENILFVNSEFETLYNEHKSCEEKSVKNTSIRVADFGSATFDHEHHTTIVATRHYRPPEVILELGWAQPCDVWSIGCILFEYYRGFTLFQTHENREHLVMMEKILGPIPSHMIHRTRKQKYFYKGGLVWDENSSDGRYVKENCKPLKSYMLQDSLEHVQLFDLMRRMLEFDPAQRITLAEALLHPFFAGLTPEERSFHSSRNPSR
Chain of Dual specificity tyrosine-phosphorylation-regulated kinase 1B (Q9Y463 whole entry): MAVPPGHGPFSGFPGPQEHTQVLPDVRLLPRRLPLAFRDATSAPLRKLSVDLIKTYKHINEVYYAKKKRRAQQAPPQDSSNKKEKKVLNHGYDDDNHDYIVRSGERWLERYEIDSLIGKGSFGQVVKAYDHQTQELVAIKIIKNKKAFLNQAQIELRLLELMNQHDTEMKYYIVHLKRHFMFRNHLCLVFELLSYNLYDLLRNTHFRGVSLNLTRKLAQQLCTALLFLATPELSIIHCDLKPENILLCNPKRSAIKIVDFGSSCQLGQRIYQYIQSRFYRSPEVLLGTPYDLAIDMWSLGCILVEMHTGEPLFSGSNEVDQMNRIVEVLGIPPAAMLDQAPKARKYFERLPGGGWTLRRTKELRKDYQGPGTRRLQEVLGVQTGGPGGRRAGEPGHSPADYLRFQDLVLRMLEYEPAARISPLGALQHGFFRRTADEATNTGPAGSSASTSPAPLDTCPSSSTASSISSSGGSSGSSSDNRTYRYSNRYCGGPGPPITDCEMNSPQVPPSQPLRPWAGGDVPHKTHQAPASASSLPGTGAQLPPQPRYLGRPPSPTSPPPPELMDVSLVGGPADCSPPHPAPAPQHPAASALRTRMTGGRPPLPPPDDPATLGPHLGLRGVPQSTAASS
Chain of Cyclin-dependent kinase 5/CDK5 activator 1 (Q00535 whole entry): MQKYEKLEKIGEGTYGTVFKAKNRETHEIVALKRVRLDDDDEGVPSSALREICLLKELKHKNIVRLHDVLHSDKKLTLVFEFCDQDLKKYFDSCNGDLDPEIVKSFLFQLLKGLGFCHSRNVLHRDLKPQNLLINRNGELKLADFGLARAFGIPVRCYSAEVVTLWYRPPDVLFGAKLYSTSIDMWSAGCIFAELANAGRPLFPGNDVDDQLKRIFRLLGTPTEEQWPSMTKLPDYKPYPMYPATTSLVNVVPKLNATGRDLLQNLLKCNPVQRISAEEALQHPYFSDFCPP
Chain of Cyclin-dependent kinase 5/CDK5 activator 1 (Q15078 whole entry, further chain): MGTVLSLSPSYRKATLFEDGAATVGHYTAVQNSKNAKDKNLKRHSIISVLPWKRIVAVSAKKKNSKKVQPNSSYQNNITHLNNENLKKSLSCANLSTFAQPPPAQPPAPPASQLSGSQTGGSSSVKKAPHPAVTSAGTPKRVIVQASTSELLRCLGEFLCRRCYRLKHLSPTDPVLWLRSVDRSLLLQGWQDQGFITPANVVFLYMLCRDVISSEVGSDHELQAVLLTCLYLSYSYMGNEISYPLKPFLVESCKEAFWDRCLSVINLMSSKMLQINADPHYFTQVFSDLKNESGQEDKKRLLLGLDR
Chain of CDK9/cyclin T1 (O60563 whole entry): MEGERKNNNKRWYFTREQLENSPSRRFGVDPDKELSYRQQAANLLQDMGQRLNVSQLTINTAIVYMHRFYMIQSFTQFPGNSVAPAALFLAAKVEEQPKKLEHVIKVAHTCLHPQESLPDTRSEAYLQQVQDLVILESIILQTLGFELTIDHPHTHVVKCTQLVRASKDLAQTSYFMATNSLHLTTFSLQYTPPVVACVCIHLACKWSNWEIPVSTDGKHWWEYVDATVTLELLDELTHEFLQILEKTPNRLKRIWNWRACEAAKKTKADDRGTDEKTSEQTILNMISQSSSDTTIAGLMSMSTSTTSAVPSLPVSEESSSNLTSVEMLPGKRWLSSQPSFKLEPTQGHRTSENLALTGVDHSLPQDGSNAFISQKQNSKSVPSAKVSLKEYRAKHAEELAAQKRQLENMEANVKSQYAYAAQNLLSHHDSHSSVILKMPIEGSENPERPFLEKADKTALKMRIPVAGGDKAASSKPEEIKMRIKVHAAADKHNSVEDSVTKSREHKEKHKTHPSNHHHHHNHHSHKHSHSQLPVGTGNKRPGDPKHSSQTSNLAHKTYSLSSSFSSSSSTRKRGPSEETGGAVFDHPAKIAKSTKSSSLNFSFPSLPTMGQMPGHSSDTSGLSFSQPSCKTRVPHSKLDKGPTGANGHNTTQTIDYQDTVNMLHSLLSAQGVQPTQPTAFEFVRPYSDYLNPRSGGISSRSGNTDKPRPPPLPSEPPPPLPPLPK
Chain of CDK9/cyclin T1 (P50750 whole entry): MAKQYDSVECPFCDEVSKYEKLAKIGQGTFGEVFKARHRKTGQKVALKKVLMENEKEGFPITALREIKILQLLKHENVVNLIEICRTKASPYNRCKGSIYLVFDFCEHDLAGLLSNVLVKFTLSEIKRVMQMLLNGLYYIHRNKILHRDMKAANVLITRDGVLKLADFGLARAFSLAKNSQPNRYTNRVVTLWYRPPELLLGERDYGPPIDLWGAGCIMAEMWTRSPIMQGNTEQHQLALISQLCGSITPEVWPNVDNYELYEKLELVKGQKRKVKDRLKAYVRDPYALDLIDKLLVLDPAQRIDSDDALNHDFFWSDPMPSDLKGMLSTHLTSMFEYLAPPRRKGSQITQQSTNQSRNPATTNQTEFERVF
Chain of Dual specificity protein kinase CLK1 (P22518 whole entry): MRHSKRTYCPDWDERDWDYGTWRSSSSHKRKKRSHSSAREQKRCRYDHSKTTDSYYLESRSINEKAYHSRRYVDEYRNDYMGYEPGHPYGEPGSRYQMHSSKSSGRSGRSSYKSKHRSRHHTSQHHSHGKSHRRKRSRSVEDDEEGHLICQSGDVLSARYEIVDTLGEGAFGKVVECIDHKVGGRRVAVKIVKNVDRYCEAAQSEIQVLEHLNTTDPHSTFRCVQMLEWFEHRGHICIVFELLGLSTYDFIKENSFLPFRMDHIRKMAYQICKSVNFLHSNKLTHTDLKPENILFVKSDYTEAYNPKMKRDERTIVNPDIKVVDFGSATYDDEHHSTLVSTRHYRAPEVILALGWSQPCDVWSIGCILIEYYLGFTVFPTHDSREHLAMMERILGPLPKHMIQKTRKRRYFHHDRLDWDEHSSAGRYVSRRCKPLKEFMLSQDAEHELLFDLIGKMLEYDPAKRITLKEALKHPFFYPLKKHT

Row | SMILES | IC50 [1] [µM] | IC50 [2] [µM] | IC50 [3] [µM] | IC50 [4] [µM] | IC50 [5] [µM] | IC50 [6] [µM] | IC50 [7] [µM] | IC50 [8] [µM] | IC50 [9] [µM] | IC50 [10] [µM] | IC50 (CDK9/cyclin T1) [µM] | IC50 [11] [µM] | IC50 (CDK2/Cyclin A2) [µM] | IC50 [12] [µM] | Activity (Mus musculus) | Activity [13]
1 | NCCOCCOCCO | > 10 | > 10 | > 10 | > 10 | > 10 | > 10 | > 10 | > 10 | > 10 | > 10 | > 10 | > 10 | > 10 | > 10 | – | –
2 | NCCOCCOCCOCCOc1ccc(NC2=N/C(=C\c3ccc4c(c3)OCO4)C(=O)N2)cc1 | 0.2 | 0.18 | 0.13 | 0.072 | 0.028 | 0.061 | 0.55 | 0.21 | 0.061 | > 10 | 3.7 | > 10 | > 10 | > 10 | Active | Active
3 | NCCOCCOCCOc1ccc(NC2=N/C(=C\c3ccc4c(c3)OCO4)C(=O)N2)cc1 | 0.27 | 0.2 | 0.15 | 0.11 | 0.05 | 0.081 | 0.81 | 0.28 | 0.075 | > 10 | 7.4 | > 10 | > 10 | > 10 | Active | Active
4 | NCCOCCOCCOc1ccc(NC2=N/C(=C\c3ccccc3)C(=O)N2)cc1 | 40 | > 10 | > 10 | > 10 | 8.5 | > 10 | > 10 | > 10 | > 10 | > 10 | > 10 | > 10 | > 10 | > 10 | Active | Active
5 | O=C1NC(Nc2ccccc2)=N/C1=C\c1ccccc1 | > 100 | > 10 | > 10 | > 10 | > 100 | > 10 | > 10 | > 10 | > 10 | > 10 | > 10 | > 10 | > 10 | > 10 | – | –
6 | O=C1NC(Nc2ccccc2)=N/C1=C\c1ccc2c(c1)OCO2 | 0.73 | – | – | – | – | – | 3 | 0.32 | 0.035 | > 10 | > 10 | – | > 10 | > 10 | – | –
